# Activity calls are given as the source filed them.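 The calls were made as follows: active = compounds lowering viability with an AC50 at or under ten times their top valid dose; inconclusive = flat curve with 30 to 70% viability loss, or poor fit; inactive = flat near zero, weak potency, or rising signal.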
# System: not listed separately
# Assay: cytotoxicity toward BJeHLT cells – cell-based, dry powder, set 2, counter-screen for Ras selective lethality project, dose response (AID 493093)
# Settings: BJeHLT fibroblasts viability, Alamar Blue fluorescence, 48 h; at 48 µM (top of the series)
# In short: (§1)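 Material: BJeHLT fibroblasts, BJ cells transformed with hTERT, SV40 LT and ST; Amount: 1000 cells/well; Times: 48 h exposure, 37 °C, 5% CO2, ~16 h Alamar Blue; Detection: Alamar Blue conversion fluorescence, excitation 544 nm, emission 590 nm.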
row,SMILES,"activity change, negative = loss of viability"
1,Cc1onc(C(=O)N2CCN(C(c3ccccc3)c3ccccc3)CC2)c1C,18.4% (inactive)
2,Cc1onc(C(=O)NCCNC(c2ccccc2)c2ccccc2)c1[N+](=O)[O-],-11.4% (inactive)
3,CC(C)c1onc(C(=O)N2CCN(C(c3ccccc3)c3ccccc3)CC2)c1[N+](=O)[O-],10% (inactive)
4,Cc1oc(C)c(C(=O)N2CCN(C(c3ccccc3)c3ccccc3)CC2)c1C,19.3% (inactive)
5,O=[N+]([O-])c1ccc(CN2CCN(C(c3ccccc3)c3ccccc3)CC2)o1,-7.38% (inactive)
6,Cc1onc(C(=O)N2CCN(C(c3ccncc3)c3ccncc3)CC2)c1[N+](=O)[O-],-2.93% (inactive)
7,Cc1onc(C(=O)N2CCN(C(c3ccccc3)c3ccccc3)CC2)c1Br,15.1% (inactive)
8,O=C(c1noc2ccccc12)N1CCN(C(c2ccccc2)c2ccccc2)CC1,15.4% (inactive)
9,Cc1ccc(C(=O)N2CCN(C(c3ccccc3)c3ccccc3)CC2)c([N+](=O)[O-])c1,13% (inactive)
10,Cc1onc(C(=O)N2CCN(C(c3ccccc3)c3ccccc3)CC2)c1N,-0.577% (inactive)
11,CC(=O)Nc1c(C(=O)N2CCN(C(c3ccccc3)c3ccccc3)CC2)noc1C,8.25% (inactive)
12,Cc1onc(C(=O)N2CCN(C(c3ccccc3)c3ccccc3)CC2)c1NS(C)(=O)=O,7.7% (inactive)

# Same assay, conditions: BJeHLT fibroblasts viability, Alamar Blue fluorescence, 48 h; at 68 µM (top of the series)
row,SMILES,"activity change, negative = loss of viability"
1,Cc1cc(C(=O)N2CCN(Cc3ccccc3)CC2)no1,1.07% (inactive)
2,Cc1onc(C(=O)NCc2ccc(F)cc2)c1[N+](=O)[O-],10.9% (inactive)
3,CCOC(=O)N1CCN(C(=O)c2noc(C)c2[N+](=O)[O-])CC1,6.37% (inactive)
4,COc1ccccc1N1CCN(C(=O)c2noc(C)c2[N+](=O)[O-])CC1,7.12% (inactive)
5,Cc1onc(C(=O)N2CCN(Cc3ccccc3)CC2)c1[N+](=O)[O-],4.74% (inactive)
6,Cc1onc(C(=O)N2CCOCC2)c1[N+](=O)[O-],1.06% (inactive)

# System: BJeHLT fibroblasts viability, Alamar Blue fluorescence, 48 h
# Assay: as above
# Settings: not given
# In short: as §1
row,SMILES,AC50
1,Cc1onc(C(=O)N2CCN(C(c3ccccn3)c3ccccn3)CC2)c1[N+](=O)[O-],> 47.6 µM (inactive)
2,O=C(c1ccc([N+](=O)[O-])o1)N1CCN(C(c2ccc(F)cc2)c2ccc(F)cc2)CC1,12.1 µM
3,O=C(c1ccc([N+](=O)[O-])o1)N1CCCN(C(c2ccccc2)c2ccccc2)CC1,46.2 µM
4,O=C(NCCNC(c1ccccc1)c1ccccc1)c1ccc([N+](=O)[O-])o1,3.35 µM
5,Cc1onc(C(=O)N2CCN(C(c3ccc(F)cc3)c3ccc(F)cc3)CC2)c1[N+](=O)[O-],0.757 µM
6,Cc1onc(C(=O)N2CCN(C(c3ccc(Cl)cc3)c3ccc(Cl)cc3)CC2)c1[N+](=O)[O-],0.272 µM
7,Cc1onc(C(=O)N2CCN(C(c3ccccc3)c3ccc(Cl)cc3)CC2)c1[N+](=O)[O-] (stereo not given),0.51 µM
8,O=C(c1ccc([N+](=O)[O-])o1)N1CCN(C(c2ccccc2)c2ccccc2)CC1,18.9 µM
9,Cc1onc(C(=O)N2CCN(C(c3ccccc3)c3ccccc3)CC2)c1[N+](=O)[O-],4.97 µM
10,COc1ccc(C(c2ccc(OC)cc2)N2CCN(C(=O)c3ccc([N+](=O)[O-])o3)CC2)cc1,6.85 µM
11,COc1ccc(C(c2ccc(OC)cc2)N2CCN(C(=O)c3noc(C)c3[N+](=O)[O-])CC2)cc1,5.32 µM
12,Cc1onc(C(=O)N2CCCN(C(c3ccccc3)c3ccccc3)CC2)c1[N+](=O)[O-],2.79 µM

# — PubChem BioAssay AID493093 (Broad Institute, 2011)
